Laboratory results from ChEMBL document CHEMBL3872252, “New bithiazolyl hydrazones: Novel synthesis, characterization and antitubercular evaluation” (Bioorg Med Chem Lett, 2017).
Values after ≈ are worked out from the molar mass of the structure shown.

Columns and labels:
Bacillus subtilis [1] = assay: Growth inhibition of Bacillus subtilis at 3 ug/ml; assay type: functional; conditions: read-out: GI
In short: (§1)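 Screened against Gram-negative E. coli and P. aeruginosa and Gram-positive S. aureus and B. subtilis. Compound was tested at 3 µg/ml, and the read-out is percent growth inhibition.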

[2] = Antitubercular activity against Mycobacterium bovis BCG ATCC 35743 active stage measured on day 8 by nitrate reductase based two-fold dilution assay; assay type: functional, Mycobacterium bovis BCG str. ATCC 35743; conditions: Mycobacterium tuberculosis variant bovis BCG, ATCC 35743, 192 h
Staphylococcus aureus [3] = assay: Growth inhibition of Staphylococcus aureus at 30 ug/ml; assay type: functional; conditions: read-out: GI
[4] = Selectivity index, ratio of GI50 for human MCF7 cells to MIC90 for Mycobacterium tuberculosis H37Ra ATCC 25177 dormant stage; assay type: toxicity, cell-based; conditions: read-out: Selectivity Index
In short: (§2)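 Cytotoxicity was measured on human MCF-7, HCT116 and THP-1 cells by MTT assay, with paclitaxel as reference. The selectivity index is GI50 for the given cell line divided by MIC90 for the given mycobacterial strain and stage.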

[5] = Selectivity index, ratio of GI50 for human MCF7 cells to MIC90 for Mycobacterium bovis BCG ATCC 35743 active stage; assay type: toxicity, cell-based; conditions: read-out: Selectivity Index
In short: (§3)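 Cytotoxicity was measured on human MCF-7, HCT116 and THP-1 cells by MTT assay, with paclitaxel as reference. GI50 is the concentration inhibiting 50% of cell growth. The selectivity index is GI50 for the given cell line divided by MIC90 for the given mycobacterial strain and stage.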

[6] = Antitubercular activity against Mycobacterium tuberculosis H37Ra ATCC 25177 dormant stage measured on day 12 by XTT reduction menadione based two-fold dilution assay; assay type: functional; conditions: ATCC 25177, 288 h
In short: (§4)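 M. tuberculosis H37Ra ATCC 25177 was exposed to 0.7–100 μg/mL in two-fold steps (0.7, 1.5, 3.1 … 100). Active stage was read after 8 days and dormant stage after 12 days of incubation. Inhibition was read by XTT reduction menadione assay (XRMA), absorbance 470 nm. MIC90 is the concentration giving ≥90% inhibition (µg/mL).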

Staphylococcus aureus [7] = assay: Growth inhibition of Staphylococcus aureus at 10 ug/ml; assay type: functional; conditions: read-out: GI
Escherichia coli [8] = assay: Growth inhibition of Escherichia coli at 3 ug/ml; assay type: functional; conditions: read-out: GI; in short: as §1
[9] = Cytotoxicity against human MCF7 cells by MTT assay; assay type: toxicity, cell-based; conditions: for GI50: MCF7 cells; for GI90: mcf7
[10] = Antitubercular activity against Mycobacterium tuberculosis H37Ra ATCC 25177 dormant stage infected in human THP1 cells measured on day 12 by nitrate reductase assay; assay type: functional, THP-1; conditions: ATCC 25177, 288 h
[11] = Cytotoxicity against human HCT116 cells by MTT assay; assay type: toxicity, cell-based, HCT-116; conditions: for GI50: HCT116 cells; for GI90: hct-116
Escherichia coli [12] = assay: Growth inhibition of Escherichia coli at 30 ug/ml; assay type: functional; conditions: read-out: GI
Staphylococcus aureus [13] = assay: Growth inhibition of Staphylococcus aureus at 3 ug/ml; assay type: functional; conditions: read-out: GI; in short: as §1
[14] = Selectivity index, ratio of GI50 for human HCT116 cells to MIC90 for Mycobacterium bovis BCG ATCC 35743 active stage; assay type: toxicity, cell-based, HCT-116; conditions: read-out: Selectivity Index; in short: as §3
Pseudomonas aeruginosa [15] = assay: Growth inhibition of Pseudomonas aeruginosa at 3 ug/ml; assay type: functional; conditions: read-out: GI; in short: as §1
[16] = Antitubercular activity against Mycobacterium tuberculosis H37Ra ATCC 25177 active stage infected in human THP1 cells measured on day 8 by nitrate reductase assay; assay type: functional, THP-1; conditions: ATCC 25177, 192 h
[17] = Antitubercular activity against Mycobacterium tuberculosis H37Ra ATCC 25177 active stage measured on day 8 by XTT reduction menadione based two-fold dilution assay; assay type: functional; conditions: ATCC 25177, 192 h; in short: as §4
Escherichia coli [18] = assay: Growth inhibition of Escherichia coli at 10 ug/ml; assay type: functional; conditions: read-out: GI
Bacillus subtilis [19] = assay: Growth inhibition of Bacillus subtilis at 30 ug/ml; assay type: functional; conditions: read-out: GI
[20] = Selectivity index, ratio of GI50 for human THP1 cells to MIC90 for Mycobacterium tuberculosis H37Ra ATCC 25177 active stage; assay type: toxicity, cell-based, THP-1; conditions: read-out: Selectivity Index; in short: as §3
Pseudomonas aeruginosa [21] = assay: Growth inhibition of Pseudomonas aeruginosa at 10 ug/ml; assay type: functional; conditions: read-out: GI
[22] = Selectivity index, ratio of GI50 for human THP1 cells to MIC90 for Mycobacterium bovis BCG ATCC 35743 active stage; assay type: toxicity, cell-based, THP-1; conditions: read-out: Selectivity Index; in short: as §3
[23] = Selectivity index, ratio of GI50 for human THP1 cells to MIC90 for Mycobacterium tuberculosis H37Ra ATCC 25177 dormant stage; assay type: toxicity, cell-based, THP-1; conditions: read-out: Selectivity Index; in short: as §2
[24] = Selectivity index, ratio of GI50 for human MCF7 cells to MIC90 for Mycobacterium tuberculosis H37Ra ATCC 25177 active stage; assay type: toxicity, cell-based; conditions: read-out: Selectivity Index; in short: as §3
Bacillus subtilis [25] = assay: Growth inhibition of Bacillus subtilis at 10 ug/ml; assay type: functional; conditions: read-out: GI
Pseudomonas aeruginosa [26] = assay: Growth inhibition of Pseudomonas aeruginosa at 30 ug/ml; assay type: functional; conditions: read-out: GI
[27] = Selectivity index, ratio of GI50 for human MCF7 cells to MIC90 for Mycobacterium bovis BCG ATCC 35743 dormant stage; assay type: toxicity, cell-based; conditions: read-out: Selectivity Index; in short: as §2
[28] = Selectivity index, ratio of GI50 for human HCT116 cells to MIC90 for Mycobacterium tuberculosis H37Ra ATCC 25177 active stage; assay type: toxicity, cell-based, HCT-116; conditions: read-out: Selectivity Index; in short: as §3
[29] = Selectivity index, ratio of GI50 for human HCT116 cells to MIC90 for Mycobacterium tuberculosis H37Ra ATCC 25177 dormant stage; assay type: toxicity, cell-based, HCT-116; conditions: read-out: Selectivity Index; in short: as §2
[30] = Cytotoxicity against human THP1 cells by MTT assay; assay type: toxicity, cell-based, THP-1; conditions: for GI50: THP1 cells; for GI90: thp-1
[31] = Selectivity index, ratio of GI50 for human THP1 cells to MIC90 for Mycobacterium bovis BCG ATCC 35743 dormant stage; assay type: toxicity, cell-based, THP-1; conditions: read-out: Selectivity Index; in short: as §2
[32] = Antitubercular activity against Mycobacterium bovis BCG ATCC 35743 dormant stage measured on day 12 by nitrate reductase based two-fold dilution assay; assay type: functional, Mycobacterium bovis BCG str. ATCC 35743; conditions: Mycobacterium tuberculosis variant bovis BCG, ATCC 35743, 288 h
[33] = Selectivity index, ratio of GI50 for human HCT116 cells to MIC90 for Mycobacterium bovis BCG ATCC 35743 dormant stage; assay type: toxicity, cell-based, HCT-116; conditions: read-out: Selectivity Index; in short: as §2

SMILES: C/C(=N\Nc1nc(-c2ccc(Br)cc2)cs1)c1sc(C)nc1C
- inhibition of growth at 3 µg/mL (Bacillus subtilis [1]): 25.9%
- IC50 [2]: 1.6 µg/mL (≈ 3.93 µM)
- MIC90 [2]: 11.4 µg/mL (≈ 28 µM)
- inhibition of growth at 30 µg/mL (Staphylococcus aureus [3]): 81%
- selectivity ratio [4]: 2
- selectivity ratio [5]: 9
- IC50 [6]: 0.66 µg/mL (≈ 1.62 µM)
- MIC90 [6]: 43.7 µg/mL (≈ 107 µM)
- inhibition of growth at 10 µg/mL (Staphylococcus aureus [7]): 68.8%
- inhibition of growth at 3 µg/mL (Escherichia coli [8]): 35.8%
- GI50 [9]: > 100 µg/mL
- GI90 [9]: > 100 µg/mL
- MIC90 [10]: 48.8 µg/mL (≈ 120 µM)
- GI50 [11]: > 100 µg/mL
- GI90 [11]: > 100 µg/mL
- inhibition of growth at 30 µg/mL (Escherichia coli [12]): 82%
- inhibition of growth at 3 µg/mL (Staphylococcus aureus [13]): 31.2%
- selectivity ratio [14]: 9
- inhibition of growth at 3 µg/mL (Pseudomonas aeruginosa [15]): 30.5%
- MIC90 [16]: 47.9 µg/mL (≈ 118 µM)
- IC50 [17]: 0.15 µg/mL (≈ 0.368 µM)
- MIC90 [17]: 44.1 µg/mL (≈ 108 µM)
- inhibition of growth at 10 µg/mL (Escherichia coli [18]): 70.7%
- inhibition of growth at 30 µg/mL (Bacillus subtilis [19]): 79.5%
- selectivity ratio [20]: 2
- inhibition of growth at 10 µg/mL (Pseudomonas aeruginosa [21]): 69.5%
- selectivity ratio [22]: 9
- selectivity ratio [23]: 2
- selectivity ratio [24]: 2
- inhibition of growth at 10 µg/mL (Bacillus subtilis [25]): 66.4%
- inhibition of growth at 30 µg/mL (Pseudomonas aeruginosa [26]): 82.1%
- selectivity ratio [27]: 9
- selectivity ratio [28]: 2
- selectivity ratio [29]: 2
- GI50 [30]: > 100 µg/mL
- GI90 [30]: > 100 µg/mL
- selectivity ratio [31]: 9
- IC50 [32]: 2.51 µg/mL (≈ 6.16 µM)
- MIC90 [32]: 10.6 µg/mL (≈ 26 µM)
- selectivity ratio [33]: 9

SMILES: C/C(=N\Nc1nc(-c2ccc(Cl)cc2)cs1)c1sc(C)nc1C
- inhibition of growth at 3 µg/mL (Bacillus subtilis [1]): 47.1%
- IC50 [2]: 1.95 µg/mL (≈ 5.37 µM)
- MIC90 [2]: 16.1 µg/mL (≈ 44.2 µM)
- inhibition of growth at 30 µg/mL (Staphylococcus aureus [3]): 66.3%
- selectivity ratio [4]: 1
- selectivity ratio [5]: 6
- IC50 [6]: 9.02 µg/mL (≈ 24.9 µM)
- MIC90 [6]: > 100 µg/mL
- inhibition of growth at 10 µg/mL (Staphylococcus aureus [7]): 61.7%
- inhibition of growth at 3 µg/mL (Escherichia coli [8]): 54%
- GI50 [9]: > 100 µg/mL
- GI90 [9]: > 100 µg/mL
- MIC90 [10]: > 100 µg/mL
- GI50 [11]: > 100 µg/mL
- GI90 [11]: > 100 µg/mL
- inhibition of growth at 30 µg/mL (Escherichia coli [12]): 68.4%
- inhibition of growth at 3 µg/mL (Staphylococcus aureus [13]): 50.9%
- selectivity ratio [14]: 6
- inhibition of growth at 3 µg/mL (Pseudomonas aeruginosa [15]): 50.9%
- MIC90 [16]: > 100 µg/mL
- IC50 [17]: 11.9 µg/mL (≈ 32.8 µM)
- MIC90 [17]: > 100 µg/mL
- inhibition of growth at 10 µg/mL (Escherichia coli [18]): 63.9%
- inhibition of growth at 30 µg/mL (Bacillus subtilis [19]): 63.8%
- selectivity ratio [20]: 3
- inhibition of growth at 10 µg/mL (Pseudomonas aeruginosa [21]): 61.6%
- selectivity ratio [22]: 6
- selectivity ratio [23]: 1
- selectivity ratio [24]: 3
- inhibition of growth at 10 µg/mL (Bacillus subtilis [25]): 58.9%
- inhibition of growth at 30 µg/mL (Pseudomonas aeruginosa [26]): 66.9%
- selectivity ratio [27]: 6
- selectivity ratio [28]: 3
- selectivity ratio [29]: 1
- GI50 [30]: > 100 µg/mL
- GI90 [30]: > 100 µg/mL
- selectivity ratio [31]: 6
- IC50 [32]: 3.06 µg/mL (≈ 8.43 µM)
- MIC90 [32]: 17 µg/mL (≈ 46.7 µM)
- selectivity ratio [33]: 6
